Results as given in ChEMBL document CHEMBL4266033, “Neolymphostin A Is a Covalent Phosphoinositide 3-Kinase (PI3K)/Mammalian Target of Rapamycin (mTOR) Dual Inhibitor That Employs an Unusual Electrophilic Vinylogous Ester” (J Med Chem, 2018).
Active and inactive are the calls of the source. The calls are words filed in the database; no cut-off is given here.

Key:
HeLa [1] = experiment: Inhibition of PI3K in human HeLa cells assessed as reduction in EGF-stimulated AKT phosphorylation at S473 at 1 to 100 nM preincubated for 10 mins followed by EGF stimulation measured after 5 mins by Western blot analysis; assay type: cell-based
Method in brief: (§1)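 HeLa cells were serum-starved overnight, pretreated with compound for 10 min, then stimulated with 10 ng mL-1 EGF for 5 min. Lysis was in boiling SDS sample buffer, with protein quantified at 660 nm. Equal protein was resolved by SDS-PAGE and Western blotted for pEGFR Tyr1068, pAKT Ser473/Thr308, and pERK1/2 Thr202/Tyr204 with total proteins and GAPDH, detected by ECL.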

HeLa [2] = experiment: Inhibition of PI3K in human HeLa cells assessed as reduction in EGF-stimulated AKT phosphorylation at T308 at 1 to 100 nM preincubated for 10 mins followed by EGF stimulation measured after 5 mins by Western blot analysis; assay type: cell-based; method in brief: as §1
[3] = Glutathione reactivity assessed as formation of (2S)-2-amino-5-((2R)-1-(carboxymethylamino)-3-(1-methoxy-3-oxo-3-(pyridin-2-yl)propylthio)-1-oxopropan-2-ylamino)-5-oxopentanoic acid in presence of pH 7.4 at 25 degC by NMR based method; assay type: physicochemical; conditions: gsh
[4] = Electrophilicity towards N-alpha-acetyl lysine in 100 mM pH 8.1 phosphate buffer assessed as (S)-2-acetamido-6-(3-oxo-3-(pyridin-2-yl)prop-1-enylamino)hexanoic acid formation using 10 fold excess N-alpha-acetyl lysine at 25 degC by NMR spectrscopy; assay type: physicochemical
Method in brief: (§2)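 NMR kinetics of the model electrophile with and without Nα-acetyl lysine, set up as in the glutathione protocol. Phosphate-buffered D2O (100 mM) was at pH 8.1. Electrophile diluted from a 200 mM DMSO-d6 stock; lysine solution freshly prepared in the same buffer.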

[5] = Glutathione reactivity assessed as formation of (2S)-2-amino-5-((2R)-1-(carboxymethylamino)-3-(1-methoxy-3-oxo-3-(pyridin-2-yl)propylthio)-1-oxopropan-2-ylamino)-5-oxopentanoic acid in presence of pH 7.4 at 37 degC by NMR based method; assay type: physicochemical; conditions: gsh
[6] = Electrophilicity towards N-alpha-acetyl lysine in 100 mM pH 7.4 phosphate buffer using 10 fold excess N-alpha-acetyl lysine at 25 degC by NMR spectrscopy; assay type: physicochemical
Method in brief: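 Model electrophile with tenfold excess Nα-acetyl lysine in 100 mM phosphate buffer, pH 7.4, at 25 °C. Set up as in the glutathione NMR kinetics (1.0 mM electrophile from DMSO-d6 stock, buffered D2O).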

[7] = Electrophilicity towards N-alpha-acetyl lysine in 100 mM pH 8.1 phosphate buffer assessed as 3-hydroxy-1-(pyridin-2-yl)prop-2-en-1-one formation using 10 fold excess N-alpha-acetyl lysine at 25 degC by NMR spectrscopy; assay type: physicochemical; method in brief: as §2
[8] = target: Epidermal growth factor receptor (Homo sapiens) (UniProt P00533); experiment: Inhibition of EGFR in human HeLa cells assessed as reduction in EGF-stimulated ERK1/2 phosphorylation at T202/Y204 at 100 nM preincubated for 10 mins followed by EGF stimulation measured after 5 mins by Western blot analysis; assay type: cell-based
Method in brief: (§3)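 HeLa cells serum-starved overnight, pretreated with compound for 10 min, then stimulated with EGF at 10 ng mL-1 for 5 min. Lysis in boiling SDS sample buffer, protein quantified, equal protein boiled 5 min and run on SDS-PAGE. Transfer to PVDF, Western blot for EGFR/pEGFR (Tyr1068), AKT/pAKT (Ser473, Thr308), ERK1/2/pERK1/2 (Thr202/Tyr204) and GAPDH, with ECL detection.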

HeLa [9] = experiment: Inhibition of PI3K in human HeLa cells assessed as reduction in EGF-stimulated AKT phosphorylation at T308 at 100 nM preincubated for 10 mins followed by EGF stimulation measured after 5 mins by Western blot analysis; assay type: cell-based; method in brief: as §3
[10] = target: Epidermal growth factor receptor (Homo sapiens) (UniProt P00533); experiment: Inhibition of EGFR in human HeLa cells assessed as reduction in EGF-stimulated EGFR Y1068 phosphorylation at 100 nM preincubated for 10 mins followed by EGF stimulation measured after 5 mins by Western blot analysis; assay type: cell-based; method in brief: as §3
HeLa [11] = experiment: Inhibition of PI3K in human HeLa cells assessed as reduction in EGF-stimulated AKT phosphorylation at S473 at 100 nM preincubated for 10 mins followed by EGF stimulation measured after 5 mins by Western blot analysis; assay type: cell-based; method in brief: as §3

Epidermal growth factor receptor (Homo sapiens), sequence (P00533 whole entry): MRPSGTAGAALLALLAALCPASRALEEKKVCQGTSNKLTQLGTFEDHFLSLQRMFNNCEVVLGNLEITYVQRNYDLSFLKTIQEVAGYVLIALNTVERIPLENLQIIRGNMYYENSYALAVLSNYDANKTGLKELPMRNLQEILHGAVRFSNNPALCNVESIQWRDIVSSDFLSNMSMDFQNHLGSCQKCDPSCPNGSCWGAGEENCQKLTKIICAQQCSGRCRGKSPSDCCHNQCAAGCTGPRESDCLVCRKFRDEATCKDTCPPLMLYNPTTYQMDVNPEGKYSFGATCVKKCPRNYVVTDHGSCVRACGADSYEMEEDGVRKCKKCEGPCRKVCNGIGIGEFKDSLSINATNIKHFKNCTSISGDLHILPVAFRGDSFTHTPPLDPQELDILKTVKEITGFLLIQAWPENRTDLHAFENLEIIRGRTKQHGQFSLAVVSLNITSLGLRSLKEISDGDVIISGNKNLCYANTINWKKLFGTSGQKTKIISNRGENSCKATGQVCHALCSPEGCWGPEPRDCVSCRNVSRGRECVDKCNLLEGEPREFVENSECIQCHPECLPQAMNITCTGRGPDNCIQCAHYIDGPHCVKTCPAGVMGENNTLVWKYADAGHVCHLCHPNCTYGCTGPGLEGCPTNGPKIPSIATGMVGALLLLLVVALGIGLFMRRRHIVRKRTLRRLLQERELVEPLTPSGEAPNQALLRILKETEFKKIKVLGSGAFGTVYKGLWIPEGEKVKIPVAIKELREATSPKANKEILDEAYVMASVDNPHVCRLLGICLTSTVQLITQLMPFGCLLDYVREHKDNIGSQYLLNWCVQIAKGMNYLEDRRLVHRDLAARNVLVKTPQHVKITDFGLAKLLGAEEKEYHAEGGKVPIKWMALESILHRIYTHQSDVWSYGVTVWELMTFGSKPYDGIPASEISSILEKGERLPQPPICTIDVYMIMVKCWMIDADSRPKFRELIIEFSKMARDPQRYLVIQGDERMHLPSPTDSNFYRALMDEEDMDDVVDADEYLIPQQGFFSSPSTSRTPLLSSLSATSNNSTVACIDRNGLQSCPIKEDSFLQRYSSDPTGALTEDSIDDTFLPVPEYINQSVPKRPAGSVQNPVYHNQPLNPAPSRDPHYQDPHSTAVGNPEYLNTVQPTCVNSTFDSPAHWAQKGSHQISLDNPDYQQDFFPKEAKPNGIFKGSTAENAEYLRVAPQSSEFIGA

CC(C)C(=O)Nc1cc(N)c2c3c(cc(C(=O)CCO)nc13)C=N2
inhibition (HeLa [1]): inactive
inhibition (HeLa [2]): inactive

CO/C=C/C(=O)c1ccccn1
t1/2 [3]: 13 min
t1/2 [4]: 60 min
t1/2 [5]: 5.4 min
Activity [6]: Not Active
t1/2 [7]: 1440 min

COC[C@H]1OC(=O)c2coc3c2[C@@]1(C)C1=C(C3=O)[C@@H]2CCC(=O)[C@@]2(C)C[C@H]1OC(C)=O
inhibition [8]: inactive
inhibition (HeLa [9]): Active
inhibition [10]: inactive
inhibition (HeLa [11]): Active
